The subject of assay [1] is LS174T. Briefly: Tested for the cytotoxicity in LS174T cells after activation by enzyme nitroreductase/NADH. Format: functional, cell-based. As to conditions: Homo sapiens. Summed up:
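Human adenocarcinoma LS174T cells were seeded at 2000 cells/well and exposed to a range of prodrug concentrations together with nitroreductase and NADH cofactor for 1 h. Cells were washed and grown for 3 days. IC50 is the prodrug dose giving 50% growth inhibition versus drug-free controls.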

Assay [2] concerns LS174T. The experiment in a line: Parent […] tested for the cytotoxicity in LS174T cells. Format: functional, cell-based. As to conditions: Homo sapiens.
For assay [3], the system named is LS174T. Briefly: Tested for the cytotoxicity in LS174T cells before activation by enzyme nitroreductase/NADH. Format: functional, cell-based. Conditions: Homo sapiens. An outline of the steps:
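LS174T adenocarcinoma cells were seeded at 2000 cells/well and treated with various prodrug concentrations for 1 h without enzyme. They were washed and incubated for 3 days. IC50 is the dose inhibiting growth by 50% relative to drug-free controls.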

Assay [4] concerns LS174T. The experiment in a line: The compound was evaluated for Activation Factor. Format: functional, Homo sapiens.
The subject of assay [5] is LS174T. Briefly: Tested for the cytotoxicity in LS174T cells; 0.001-0.01. The format is functional, cell-based. Conditions: Homo sapiens.

Regarding `C/C=C1/C[C@H]2[C@H](O)N(C(=O)OCc3ccc([N+](=O)[O-])cc3)c3cc(OCc4ccccc4)c(OC)cc3C(=O)N2C1`, the results for the IC50 in the assay on LS174T [1], in the assay with LS174T [2] and in the assay on LS174T [3] were 6.4 µM, 0.001 µM and 86.2 µM, respectively. The “Activation Factor” value in the assay on LS174T [4] is recorded as 13.5.
As to `C/C=C1/C[C@H]2C=Nc3cc(OCc4ccccc4)c(OC)cc3C(=O)N2C1`, the IC50 with LS174T [5] was determined as 0.01 µM.
In the case of `COc1cc2c(cc1OCCCOc1cc3c(cc1OC)C(=O)N1CCC[C@H]1[C@H](O)N3C(=O)OCc1ccc([N+](=O)[O-])cc1)N(C(=O)OCc1ccc([N+](=O)[O-])cc1)[C@@H](O)[C@@H]1CCCN1C2=O`, the IC50 in the assay on LS174T [1] amounted to 13.7 µM; in the assay with LS174T [2], 0.0005 µM; in the assay with LS174T [3], 215 µM. Moreover, the “Activation Factor” value in the assay on LS174T [4] amounted to 15.7.
On to `COc1cc2c(cc1OCc1ccccc1)N(C(=O)OCc1ccc([N+](=O)[O-])cc1)[C@@H](O)[C@@H]1CCCN1C2=O`, for which the half-inhibitory concentration (IC50) with LS174T [1] was 5 µM; with LS174T [2] it was 0.008 µM; in the assay with LS174T [3] it was greater than 500 µM. Further, in the assay on LS174T [4], the “Activation Factor” value is recorded as greater than 100.

The term IC50 denotes the concentration at which inhibition is half-maximal.

Values taken from ChEMBL document CHEMBL1133066, “Design and synthesis of novel pyrrolobenzodiazepine (PBD) prodrugs for ADEPT and GDEPT” (Bioorg Med Chem Lett, 2000).
